Shown are actives, neighbours in structure and some others; about 2% of the full set was active somewhere.
FGF22 binding: shifts melting point of recombinant human FGF22 | 1.5% of 340,000 active | AID 651658 | Q9HCT0 | recombinant FGF22 thermal shift, SYPRO orange fluorescence; percent of sucrose octasulfate shift, DMSO zero | activity (Tm shift, normalised), % at 9.99 µM;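 active = mean Tm shift, scaled 0 neutral to 100 positive control, at about 1.3% or above, every replicate too, limit read from the data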
MT1-MMP act inh: inhibitors of human MT1-MMP activation | GFP/RFP ratio change, % at 20 µM | HT1080 RFP-PRO-GFP cells, GFP/RFP ratio fluorescence, overnight; percent of plate control window, DMSO zero | 0.061% of 360,000 active | P50281;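 active = GFP/RFP ratio change of at least 30% with cell ATP level not reduced by more than half and red fluorescence within 50% of control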
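Read-out: GFP/RFP fluorescence ratio; Test system: RFP-PRO-GFP reporter HT1080 cells; Compound dosing: single-point 20 µM compound, 1% DMSO; Times: overnight compound exposure at 37 °C.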
ABCB6 inh 2: blocks the human ABCB6 transporter | Q9NP58 | K562-ABCB6 porphyrin accumulation, flow cytometry, 1 h; hits give low values | fluorescence ratio to DMSO, % at 10 µM | 0.19% of 360,000 active;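 active = fluorescence ratio to DMSO below 75%, the collection mean minus 3 SD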;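 note: signal is porphyrin accumulated inside mitochondria; 100% equals median channel fluorescence of DMSO control wells; lower ratio means ABCB6 inhibition with less porphyrin fluorescence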
Granule exo inh: blocks lytic granule exocytosis; TALL-104 LAMP-1 surface exposure, flow cytometry; cells stimulated with thapsigargin and PMA; inhibition, % at 10 µM; 0.66% of 360,000 active; AID 651702;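 active = inhibition above about 55%, limit read from the data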
DAGLB inhibitor: blocks human DAGLB lipase activity | Q8NCG7 | AID 504411 | 0.059% of 340,000 active | inhibition, % at 5.17 µM | HEK293T DAGLB membrane lysate, EnzChek fluorogenic substrate; in the data active = inhibition above about 34%;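 note: 0% = enzyme with vehicle and 100% = wells lacking enzyme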
Target sequence (Q8NCG7 whole entry, looked up): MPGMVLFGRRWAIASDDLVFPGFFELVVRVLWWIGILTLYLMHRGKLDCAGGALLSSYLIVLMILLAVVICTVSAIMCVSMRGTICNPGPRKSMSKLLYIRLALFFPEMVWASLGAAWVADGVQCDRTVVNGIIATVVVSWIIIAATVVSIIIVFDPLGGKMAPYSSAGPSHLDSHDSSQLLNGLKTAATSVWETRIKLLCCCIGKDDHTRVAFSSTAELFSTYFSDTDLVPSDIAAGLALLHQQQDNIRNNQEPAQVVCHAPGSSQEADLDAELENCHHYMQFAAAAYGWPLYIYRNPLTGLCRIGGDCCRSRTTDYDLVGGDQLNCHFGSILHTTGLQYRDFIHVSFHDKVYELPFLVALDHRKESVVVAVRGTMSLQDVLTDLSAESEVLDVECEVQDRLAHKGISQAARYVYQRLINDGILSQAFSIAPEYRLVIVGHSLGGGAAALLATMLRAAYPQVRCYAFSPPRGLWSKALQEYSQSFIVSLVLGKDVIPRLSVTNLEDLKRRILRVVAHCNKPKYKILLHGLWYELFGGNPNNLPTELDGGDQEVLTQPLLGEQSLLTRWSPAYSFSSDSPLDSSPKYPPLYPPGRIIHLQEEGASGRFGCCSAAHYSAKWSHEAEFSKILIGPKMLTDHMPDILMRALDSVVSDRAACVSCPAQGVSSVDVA
VLA-4 inh: inhibition in a human VLA-4 binding assay; VLA-4 expressing cells, ligand binding flow cytometry; inhibition, % (about 7 µM as worked out from the volumes in the protocol); 0.2% of 330,000 active; AID 2557; in the data active = inhibition above about 50%
Starred values were filed as active, the others as inactive; ! = not confirmed by another sample.

Results for Cc1ccc(S(=O)(=O)SC/C=C/CSS(=O)(=O)c2ccc(C)cc2)cc1 ?
FGF22 binding: 0; MT1-MMP act inh: 4; ABCB6 inh 2: 94; Granule exo inh: 78*; DAGLB inhibitor: -1

What do the screens show for `O=C([C@@H]1[C@@H](CO)[C@@H]2Cn3c(ccc(C4=CCCC4)c3=O)[C@H]1N2C(=O)c1ccccc1)N1CCOCC1`?
FGF22 binding: 0

What do the screens show for `Cc1ccc(N(C(C)C(=O)NCc2ccncc2)S(C)(=O)=O)cc1C` (centres undefined)?
FGF22 binding: 43*; MT1-MMP act inh: -1; ABCB6 inh 2: 95; Granule exo inh: -2; DAGLB inhibitor: -3; VLA-4 inh: 0

What do the screens show for `Cc1cc(C)c(S(=O)(=O)/N=C2/C=C(Sc3ncn[nH]3)C(=O)c3ccccc32)cc1C`?
MT1-MMP act inh: -94; ABCB6 inh 2: 104; Granule exo inh: 98*; DAGLB inhibitor: 1; VLA-4 inh: -11

What do the screens show for `CN(C)C(CNc1ccc(C(F)(F)F)cc1[N+](=O)[O-])c1ccccc1` (centres undefined)?
FGF22 binding: 0; MT1-MMP act inh: -5; ABCB6 inh 2: 99; Granule exo inh: 74*; DAGLB inhibitor: -5; VLA-4 inh: 1

Results for O=c1[nH]c(/C=C/c2cccc3ccccc23)nc2ccccc12 ?
FGF22 binding: 0; MT1-MMP act inh: -1; ABCB6 inh 2: 97; Granule exo inh: 23; DAGLB inhibitor: -12; VLA-4 inh: -3

Results for O=S(=O)(c1cccc2cccnc12)N1CCc2ccccc21 ?
MT1-MMP act inh: 2; ABCB6 inh 2: 97; Granule exo inh: -1; DAGLB inhibitor: 1; VLA-4 inh: -5

How did COc1ccccc1NC(=O)N(C)C[C@@H]1Oc2ncc(Br)cc2C(=O)N([C@H](C)CO)C[C@H]1C do in these assays?
FGF22 binding: 0

Results for O=c1nc(Oc2ccccc2)nc2ncccn12 ?
FGF22 binding: 43*; MT1-MMP act inh: -4; ABCB6 inh 2: 102; Granule exo inh: 4; DAGLB inhibitor: 1

What do the screens show for `CCO[C@H]1OC(C(=O)O)=C[C@@H](c2ccc3c(c2)OCO3)[C@@H]1CCCO`?
FGF22 binding: 44*!; MT1-MMP act inh: -3; ABCB6 inh 2: 97; Granule exo inh: 3; DAGLB inhibitor: -1; VLA-4 inh: 26

What do the screens show for `CCN(CC(=O)NCc1ccc(Cl)cc1)S(=O)(=O)c1ccc(NC(C)=O)cc1`?
FGF22 binding: 0; MT1-MMP act inh: 0; ABCB6 inh 2: 101; Granule exo inh: 1; DAGLB inhibitor: -1; VLA-4 inh: 3

How did O=S(=O)(Nc1cccc(Cl)c1)c1cccc(-n2cnnn2)c1 do in these assays?
FGF22 binding: 44*; MT1-MMP act inh: 2; ABCB6 inh 2: 102; Granule exo inh: -14; DAGLB inhibitor: -2; VLA-4 inh: -7

Results for CN(C)/C=N/c1nc2nccc(-c3ccc(F)cc3)n2n1 ?
FGF22 binding: 42; MT1-MMP act inh: 1; ABCB6 inh 2: 92; Granule exo inh: -2; DAGLB inhibitor: 0; VLA-4 inh: -1

What do the screens show for `C[C@@H]1CN([C@H](C)CO)C(=O)c2cc(C#CCN(C)C)cnc2O[C@H]1CN(C)Cc1ccc2c(c1)OCO2`?
FGF22 binding: 0

What do the screens show for `COc1ccc(S(=O)(=O)Nc2ccc3c(c2)C(=O)N([C@@H](C)CO)C[C@@H](C)[C@@H](CN(C)C)OCCCC[C@H](C)O3)cc1`?
FGF22 binding: 0

How did N#C/C(=C(/O)CSc1ncn[nH]1)c1nc2ccccc2[nH]1 do in these assays?
FGF22 binding: 44*; MT1-MMP act inh: -10; ABCB6 inh 2: 104; Granule exo inh: -2; DAGLB inhibitor: 2; VLA-4 inh: -55

What do the screens show for `COc1ccc(-n2nc(C(=O)NCC(=O)NCC3COc4ccccc4O3)c3ccccc3c2=O)cc1` (centres undefined)?
FGF22 binding: 43*; MT1-MMP act inh: -9; ABCB6 inh 2: 93; Granule exo inh: 2; DAGLB inhibitor: 0; VLA-4 inh: -5

What do the screens show for `CC(C)NC(=O)N(C)C[C@H]1Oc2ccc(NC(=O)CCC(F)(F)F)cc2CC(=O)N([C@@H](C)CO)C[C@H]1C`?
FGF22 binding: 0

How did O=C(C[C@H]1CC[C@@H](NC(=O)Nc2ccccc2F)[C@H](CO)O1)NCc1ccccc1 do in these assays?
FGF22 binding: 0

What do the screens show for `C[C@H](CO)N1C[C@H](C)[C@H](CN(C)S(=O)(=O)c2ccc(F)cc2)Oc2ccc(NC(=O)Nc3cccc4ccccc34)cc2C1=O`?
FGF22 binding: 0

How did COc1ccc(Nc2nc(-c3ccccc3)nc3ccccc23)c(OC)c1 do in these assays?
FGF22 binding: 0; MT1-MMP act inh: 1; ABCB6 inh 2: 91; Granule exo inh: 0; DAGLB inhibitor: -7; VLA-4 inh: 3

What do the screens show for `O=C(O)c1ccc(NC2=C(Cl)C(=O)c3ccccc3C2=O)cc1`?
FGF22 binding: 0; MT1-MMP act inh: -1; ABCB6 inh 2: 91; Granule exo inh: 70*; DAGLB inhibitor: 3; VLA-4 inh: 3

What do the screens show for `CCCNC(=O)Nc1ccc2c(c1)C(=O)N(C)C[C@@H](OC)[C@@H](C)CN(C(=O)C1CCC1)[C@@H](C)CO2`?
FGF22 binding: 0

How did CC[n+]1c(/C=C/N(C)c2ccccc2)n(-c2ccccc2)c2ccc(-c3nc4ccccc4s3)cc21 do in these assays?
MT1-MMP act inh: -42; ABCB6 inh 2: 108; Granule exo inh: 64*; DAGLB inhibitor: 5; VLA-4 inh: -13

How did N/C(=N\OC(=O)/C=C/c1ccccc1)c1cccnc1 do in these assays?
FGF22 binding: 43*; MT1-MMP act inh: 3; ABCB6 inh 2: 99; Granule exo inh: 6; DAGLB inhibitor: -2; VLA-4 inh: 5

How did O=C(O)c1cc(-c2ccco2)nn1-c1cccc(Cl)c1 do in these assays?
FGF22 binding: 43*; MT1-MMP act inh: -10; ABCB6 inh 2: 100; Granule exo inh: 10; DAGLB inhibitor: 4; VLA-4 inh: -5

How did COc1cc(NC(=S)NCCCN2CCOCC2)cc(OC)c1 do in these assays?
MT1-MMP act inh: -1; ABCB6 inh 2: 62*; Granule exo inh: -1; DAGLB inhibitor: 2; VLA-4 inh: 4

What do the screens show for `COc1ccccc1-n1cnnc1SCC(=O)Nc1ccccc1`?
FGF22 binding: 0; MT1-MMP act inh: -2; ABCB6 inh 2: 96; Granule exo inh: -4; DAGLB inhibitor: 0; VLA-4 inh: 8
